Experimental findings from ChEMBL document CHEMBL1123285, “Substituted 1-benzylimidazole-2-thiols as potent and orally active inhibitors of dopamine beta-hydroxylase” (J Med Chem, 1986) are described below.

pKi: −log10 of the molar value.

Assay [1] in a line: Ratio of dopamine to that of NE levels in mesenteric artery measured at 50 mg/kg po. It is filed as functional.
Assay [2] addresses T1, Dopamine beta-hydroxylase (Bos taurus, UniProt P15101).
T1 sequence (P15101 whole entry): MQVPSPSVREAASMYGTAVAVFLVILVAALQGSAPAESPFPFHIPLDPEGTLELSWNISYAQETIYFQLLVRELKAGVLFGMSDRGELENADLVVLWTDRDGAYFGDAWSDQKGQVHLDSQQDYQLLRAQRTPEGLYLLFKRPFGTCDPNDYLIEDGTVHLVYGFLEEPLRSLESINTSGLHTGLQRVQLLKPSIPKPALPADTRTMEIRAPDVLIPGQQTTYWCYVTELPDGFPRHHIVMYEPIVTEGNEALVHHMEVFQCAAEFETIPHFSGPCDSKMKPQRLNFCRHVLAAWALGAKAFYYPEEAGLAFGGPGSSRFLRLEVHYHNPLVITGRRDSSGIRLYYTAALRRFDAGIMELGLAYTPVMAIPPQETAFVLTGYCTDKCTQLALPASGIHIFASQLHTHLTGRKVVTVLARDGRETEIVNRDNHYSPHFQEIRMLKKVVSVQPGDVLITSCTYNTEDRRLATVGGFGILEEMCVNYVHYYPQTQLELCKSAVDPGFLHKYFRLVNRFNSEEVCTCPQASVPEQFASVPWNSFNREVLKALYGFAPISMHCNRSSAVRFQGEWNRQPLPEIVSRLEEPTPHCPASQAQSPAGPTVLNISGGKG
Description: Binding affinity towards Dopamine beta hydroxylase using tyramine substrate at pH 4.5 in the absence of fumarate. Summed up:
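Homogeneous bovine DBH (sp act. 30–42 U/mg at pH 5.0), tyramine as substrate, pH 4.5, no fumarate. Conditions: 50 mM sodium acetate, ionic strength 0.2, 200 μg/mL bovine catalase, 10 μM Cu²⁺, 10 mM ascorbic acid, 37 °C. Km apparent for tyramine 3.0 mM. Ki fitted with Cleland programs; mean ± SEM.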

Assay [3] relates to Rattus norvegicus. Description: In vivo evaluation ot the compound in spontaneously hypertensive rats for the mean arterial blood pressure. The class given is functional. In a few lines: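 Conscious SHR anesthetized with Brevital Na (10 mg/kg, iv) and femoral artery cannulated to a pressure transducer. After 1-h recovery, baseline MAP taken every 15 min for 1 h. Dosed 50 mg/kg ip unless noted, then MAP recorded every 15–30 min for 4 h. Value at 150 min postdose, mean ± SEM.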

The test system of assay [4] is Rattus norvegicus. Briefly: DBH inhibitory activity was measured as dopamine levels in mesenteric artery at dose of 100 mg/kg, po. The class given is functional, organism-based. Also on record: dose 100 mg/kg. In a few lines: (§1)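 SHR (N = 5) dosed orally twice, about 18 h apart, with vehicle (5% PEG 400 in 1% methocel) or drug at the stated dose. Killed 2 h after the second dose. Mesenteric artery homogenized. Catecholamines measured by COMT methylation with [methyl-3H]-S-adenosylmethionine, chromatographic separation of methylated amines and scintillation counting. Mean ± SEM.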

The nature of assay [5]: Ratio of dopamine to that of NE levels in mesenteric artery measured at 100 mg/kg po. The class given is functional. Summed up:
(§2)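 Spontaneously hypertensive rats (N = 5) got two oral doses about 18 h apart, either vehicle (5% PEG 400 in 1% methocel) or drug in vehicle, and were killed 2 h after the second dose. The mesenteric artery was homogenized. Dopamine and NE were measured by catechol O-methyltransferase methylation with [methyl-3H]-S-adenosylmethionine, then chromatographic separation and scintillation counting. Values are mean ± SEM.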

The test system of assay [6] is Rattus norvegicus. Description: DBH inhibitory activity was measured as dopamine levels in mesenteric artery at dose of 25 mg/kg, po. It is filed as functional, organism-based. On the set-up: dose 25 mg/kg. In a few lines:
as §1

Assay [7] relates to Rattus norvegicus. Description: DBH inhibitory activity was measured as NE levels in mesenteric artery at dose of 25 mg/kg, po. It is filed as functional, organism-based. Also on record: dose 25 mg/kg. Summed up:
as §1

Assay [8] in a line: In vivo evaluation ot the compound in spontaneously hypertensive rats for the catecholamine levels by taking the ratio of copamine to norepinephrine. It is filed as functional. Summed up:
as §2

In assay [9] the test system is Rattus norvegicus. Description: DBH inhibitory activity was measured as dopamine levels in mesenteric artery at dose of 25 mg/kg, po. It is filed as functional, organism-based. On the set-up: dose 25 mg/kg. Summed up:
as §1

The subject of assay [10] is Rattus norvegicus. Description: DBH inhibitory activity was measured as NE levels in mesenteric artery at dose of 50 mg/kg, po. The class given is functional, organism-based. Also on record: dose 50 mg/kg. In a few lines:
as §1

For assay [11], the system named is Rattus norvegicus. Description: DBH inhibitory activity was measured as NE levels in mesenteric artery at dose of 100 mg/kg, po. It is filed as functional, organism-based. Also on record: dose 100 mg/kg. In a few lines: as §1
Assay [12] is described as follows: Ratio of dopamine to that of NE levels in mesenteric artery measured at 25 mg/kg po. The class given is functional. Summed up: as §2
A short description of assay [13]: In vivo evaluation ot the compound in spontaneously hypertensive rats for the catecholamine levels by taking the ratio of dopamine to norepinephrine. It is filed as functional. Summed up:
as §1

As a reminder, the pKi is the negative decadic logarithm of the Ki, by convention in mol/L. High values mean a low Ki, low ones a high Ki. `CCCCc1ccc(C(=O)O)nc1` [FUSARIC ACID]: the Ratio in assay [1] came to 0.109. Besides, in assay [2], the pKi was 6.83.
`Oc1ccc(Cn2cc[nH]c2=S)cc1` had an MAP in assay [3] of 137 mmHg.
For `Fc1cc(F)cc(Cn2cc[nH]c2=S)c1`, the Ratio in [1] is recorded as 0.204; in [5], 0.378; in assay [8], 0.208; in assay [12], 0.155. For the same molecule, the Level is 1.06 µg of tissue in assay [4]; 0.3 µg of tissue in assay [6]; 4.94 µg of tissue in assay [7]; 0.765 µg of tissue in assay [9]; 4 µg of tissue in assay [10]; 3.05 µg of tissue in assay [11]. In assay [2], this molecule had a pKi of 7.39. Moreover, the MAP in assay [3] stood at 105 mmHg.
In turn, `Oc1c(F)cc(Cn2cc[nH]c2=S)cc1F` gave a pKi in assay [2] of 8.24. Moreover, the MAP in [3] is recorded as 137 mmHg. In addition, the Ratio in [13] is given as 0.082.
